Measured values reported in the M2OR odorant receptor database.

What was measured:
Details in all cases: stereoisomer not certain
[1] = target: T1, UniProt Q8VGC6
T1 sequence (whole entry): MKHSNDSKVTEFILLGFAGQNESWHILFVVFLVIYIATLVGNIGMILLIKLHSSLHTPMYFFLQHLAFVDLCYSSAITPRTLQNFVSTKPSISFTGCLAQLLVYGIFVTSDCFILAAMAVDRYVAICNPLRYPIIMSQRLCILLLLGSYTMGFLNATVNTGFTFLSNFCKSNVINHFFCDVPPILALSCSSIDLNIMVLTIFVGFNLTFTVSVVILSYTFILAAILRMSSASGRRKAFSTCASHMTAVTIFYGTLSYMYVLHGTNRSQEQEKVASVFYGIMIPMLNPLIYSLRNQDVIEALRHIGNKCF
Method in brief: (§1)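 Each entry records the cell line, G-protein, co-transfected protein and tags used. Methods varied with the source, often transient luciferase assays in mammalian cell lines. A receptor–molecule pair is called responsive (active) if the original authors judged its signal statistically different from baseline and non-responsive (inactive) otherwise.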

[2] = target: T2, UniProt Q8VGD7
T2 sequence (whole entry): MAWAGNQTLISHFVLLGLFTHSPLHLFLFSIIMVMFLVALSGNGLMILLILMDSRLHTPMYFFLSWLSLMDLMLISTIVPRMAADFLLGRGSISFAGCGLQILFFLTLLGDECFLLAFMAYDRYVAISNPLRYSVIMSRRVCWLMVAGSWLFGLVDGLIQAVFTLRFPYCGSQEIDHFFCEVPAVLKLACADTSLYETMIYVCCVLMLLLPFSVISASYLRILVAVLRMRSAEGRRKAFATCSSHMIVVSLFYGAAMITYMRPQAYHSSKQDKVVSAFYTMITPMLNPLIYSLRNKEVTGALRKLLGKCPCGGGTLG
Method in brief: as §1

[3] = target: T3, UniProt Q8VGH1
T3 sequence (whole entry): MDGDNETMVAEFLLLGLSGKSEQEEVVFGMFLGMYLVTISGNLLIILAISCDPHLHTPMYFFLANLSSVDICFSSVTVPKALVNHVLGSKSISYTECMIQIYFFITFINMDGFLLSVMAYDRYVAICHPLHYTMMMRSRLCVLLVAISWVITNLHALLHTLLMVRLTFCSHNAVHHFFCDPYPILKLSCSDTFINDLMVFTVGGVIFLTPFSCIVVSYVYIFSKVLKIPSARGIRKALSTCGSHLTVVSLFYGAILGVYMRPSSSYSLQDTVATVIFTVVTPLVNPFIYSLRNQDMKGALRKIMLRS
Method in brief: as §1

[4] = target: T4, UniProt Q8VGJ1
T4 sequence (whole entry): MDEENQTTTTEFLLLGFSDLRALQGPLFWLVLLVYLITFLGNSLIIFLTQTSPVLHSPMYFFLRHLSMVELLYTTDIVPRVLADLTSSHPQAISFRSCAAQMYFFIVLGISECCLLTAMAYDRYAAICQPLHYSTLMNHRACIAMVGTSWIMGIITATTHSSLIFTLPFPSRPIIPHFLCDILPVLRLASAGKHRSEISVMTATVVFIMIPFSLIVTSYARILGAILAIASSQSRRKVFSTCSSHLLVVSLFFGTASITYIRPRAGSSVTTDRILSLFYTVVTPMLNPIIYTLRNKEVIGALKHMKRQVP
Method in brief: as §1

[5] = target: T5, UniProt Q8VGJ3
T5 sequence (whole entry): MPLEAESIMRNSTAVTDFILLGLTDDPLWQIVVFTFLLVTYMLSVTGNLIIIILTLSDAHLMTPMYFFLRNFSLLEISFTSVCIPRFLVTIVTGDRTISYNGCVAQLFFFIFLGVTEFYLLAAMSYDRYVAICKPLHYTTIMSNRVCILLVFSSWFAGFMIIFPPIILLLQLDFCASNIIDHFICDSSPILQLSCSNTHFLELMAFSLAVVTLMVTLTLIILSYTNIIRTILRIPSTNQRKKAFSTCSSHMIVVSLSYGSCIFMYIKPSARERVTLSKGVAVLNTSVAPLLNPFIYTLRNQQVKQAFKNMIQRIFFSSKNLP
Method in brief: as §1

[6] = target: T6, UniProt Q8VGJ5
T6 sequence (whole entry): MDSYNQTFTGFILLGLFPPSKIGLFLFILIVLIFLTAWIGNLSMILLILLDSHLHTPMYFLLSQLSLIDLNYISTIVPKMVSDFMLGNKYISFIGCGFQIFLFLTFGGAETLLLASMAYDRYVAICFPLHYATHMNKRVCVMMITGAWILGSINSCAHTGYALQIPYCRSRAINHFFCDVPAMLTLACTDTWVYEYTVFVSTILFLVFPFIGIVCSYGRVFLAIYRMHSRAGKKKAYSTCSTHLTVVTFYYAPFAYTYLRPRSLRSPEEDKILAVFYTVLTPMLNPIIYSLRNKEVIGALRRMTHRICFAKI
Method in brief: as §1

[7] = target: T7, UniProt Q8VGL0
T7 sequence (whole entry): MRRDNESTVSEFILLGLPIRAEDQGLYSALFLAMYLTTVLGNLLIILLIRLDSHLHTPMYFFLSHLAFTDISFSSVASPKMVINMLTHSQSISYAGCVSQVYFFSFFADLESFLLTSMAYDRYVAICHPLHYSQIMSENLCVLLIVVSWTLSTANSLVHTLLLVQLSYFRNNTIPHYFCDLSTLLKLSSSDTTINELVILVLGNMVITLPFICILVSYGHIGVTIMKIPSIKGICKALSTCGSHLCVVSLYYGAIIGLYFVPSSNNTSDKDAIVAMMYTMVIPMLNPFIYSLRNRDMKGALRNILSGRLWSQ
Method in brief: as §1

[8] = target: T8, UniProt Q8VGL7
T8 sequence (whole entry): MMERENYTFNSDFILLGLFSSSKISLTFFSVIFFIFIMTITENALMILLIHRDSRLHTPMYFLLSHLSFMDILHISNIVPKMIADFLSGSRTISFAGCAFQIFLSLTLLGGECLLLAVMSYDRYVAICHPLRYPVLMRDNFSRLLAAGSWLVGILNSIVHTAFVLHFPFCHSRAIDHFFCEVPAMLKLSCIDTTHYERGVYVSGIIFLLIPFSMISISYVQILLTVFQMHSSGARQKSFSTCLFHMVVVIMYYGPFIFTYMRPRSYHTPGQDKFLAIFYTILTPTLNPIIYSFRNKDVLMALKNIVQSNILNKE
Method in brief: as §1

[9] = target: T9, UniProt Q8VGM2
T9 sequence (whole entry): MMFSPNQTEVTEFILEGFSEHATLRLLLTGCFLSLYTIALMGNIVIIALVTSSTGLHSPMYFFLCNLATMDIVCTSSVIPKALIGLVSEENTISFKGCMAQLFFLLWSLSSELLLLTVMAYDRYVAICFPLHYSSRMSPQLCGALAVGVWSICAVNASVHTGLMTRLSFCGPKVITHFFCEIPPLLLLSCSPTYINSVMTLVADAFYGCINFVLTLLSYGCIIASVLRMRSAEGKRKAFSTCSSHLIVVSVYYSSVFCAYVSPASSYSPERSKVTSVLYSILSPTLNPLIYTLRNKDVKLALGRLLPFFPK
Method in brief: as §1

[10] = target: T10, UniProt Q8VGP6
T10 sequence (whole entry): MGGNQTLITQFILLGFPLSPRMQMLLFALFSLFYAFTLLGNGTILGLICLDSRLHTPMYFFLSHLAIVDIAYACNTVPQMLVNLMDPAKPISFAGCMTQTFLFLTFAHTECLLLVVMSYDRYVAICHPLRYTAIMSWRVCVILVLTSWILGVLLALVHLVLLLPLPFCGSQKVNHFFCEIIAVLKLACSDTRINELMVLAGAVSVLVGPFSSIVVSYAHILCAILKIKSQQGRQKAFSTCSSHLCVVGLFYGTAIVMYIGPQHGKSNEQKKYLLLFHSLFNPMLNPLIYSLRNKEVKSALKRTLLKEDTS
Method in brief: as §1

[11] = target: T11, UniProt Q8VGQ3
T11 sequence (whole entry): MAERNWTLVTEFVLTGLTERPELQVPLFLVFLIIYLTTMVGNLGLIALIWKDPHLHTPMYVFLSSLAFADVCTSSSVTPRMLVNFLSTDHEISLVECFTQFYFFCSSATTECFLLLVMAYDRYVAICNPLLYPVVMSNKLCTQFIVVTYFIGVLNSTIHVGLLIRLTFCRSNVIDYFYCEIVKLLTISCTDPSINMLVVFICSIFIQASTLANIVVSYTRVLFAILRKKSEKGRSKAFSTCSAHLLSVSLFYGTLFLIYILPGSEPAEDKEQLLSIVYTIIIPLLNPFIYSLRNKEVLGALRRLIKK
Method in brief: as §1

[12] = target: T12, UniProt Q8VGT4
T12 sequence (whole entry): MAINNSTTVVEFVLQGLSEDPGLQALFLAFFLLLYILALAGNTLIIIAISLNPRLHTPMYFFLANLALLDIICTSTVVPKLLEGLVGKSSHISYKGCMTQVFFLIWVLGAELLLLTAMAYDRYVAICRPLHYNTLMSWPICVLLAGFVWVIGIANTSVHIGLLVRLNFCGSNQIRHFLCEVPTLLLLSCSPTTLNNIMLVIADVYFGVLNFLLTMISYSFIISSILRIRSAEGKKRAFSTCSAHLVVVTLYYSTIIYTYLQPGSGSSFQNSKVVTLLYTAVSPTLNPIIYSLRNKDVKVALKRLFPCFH
Method in brief: as §1

[13] = target: T13, UniProt Q8VGU3
T13 sequence (whole entry): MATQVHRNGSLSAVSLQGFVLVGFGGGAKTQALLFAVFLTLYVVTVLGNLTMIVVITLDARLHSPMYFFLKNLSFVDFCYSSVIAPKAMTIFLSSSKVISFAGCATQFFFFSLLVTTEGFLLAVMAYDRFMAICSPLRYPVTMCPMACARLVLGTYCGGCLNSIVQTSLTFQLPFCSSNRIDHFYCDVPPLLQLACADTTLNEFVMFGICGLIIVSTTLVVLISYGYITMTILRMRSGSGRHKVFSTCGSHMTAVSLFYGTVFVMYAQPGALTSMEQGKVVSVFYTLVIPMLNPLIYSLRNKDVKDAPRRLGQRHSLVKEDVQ
Method in brief: as §1

[14] = target: T14, UniProt Q8VGV1
T14 sequence (whole entry): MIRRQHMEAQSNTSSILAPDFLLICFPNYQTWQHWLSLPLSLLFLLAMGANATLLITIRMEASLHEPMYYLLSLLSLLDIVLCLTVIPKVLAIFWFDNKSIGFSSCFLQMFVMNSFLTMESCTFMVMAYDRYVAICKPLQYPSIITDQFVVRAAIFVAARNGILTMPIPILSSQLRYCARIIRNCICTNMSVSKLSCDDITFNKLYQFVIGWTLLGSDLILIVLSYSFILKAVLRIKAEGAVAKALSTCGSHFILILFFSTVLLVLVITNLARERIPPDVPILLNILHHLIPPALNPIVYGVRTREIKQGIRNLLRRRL
Method in brief: as §1

[15] = target: T15, UniProt Q8VGV7
T15 sequence (whole entry): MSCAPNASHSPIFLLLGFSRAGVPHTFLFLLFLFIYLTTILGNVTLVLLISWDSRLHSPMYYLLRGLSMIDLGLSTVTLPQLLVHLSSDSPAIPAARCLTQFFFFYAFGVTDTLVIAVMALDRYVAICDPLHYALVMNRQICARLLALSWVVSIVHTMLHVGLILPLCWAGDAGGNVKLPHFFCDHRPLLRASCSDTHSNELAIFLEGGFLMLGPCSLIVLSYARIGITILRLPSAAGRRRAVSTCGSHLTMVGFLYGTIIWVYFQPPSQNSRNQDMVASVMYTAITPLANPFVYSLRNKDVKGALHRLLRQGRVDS
Method in brief: as §1

[16] = target: T16, UniProt Q8VGX3
T16 sequence (whole entry): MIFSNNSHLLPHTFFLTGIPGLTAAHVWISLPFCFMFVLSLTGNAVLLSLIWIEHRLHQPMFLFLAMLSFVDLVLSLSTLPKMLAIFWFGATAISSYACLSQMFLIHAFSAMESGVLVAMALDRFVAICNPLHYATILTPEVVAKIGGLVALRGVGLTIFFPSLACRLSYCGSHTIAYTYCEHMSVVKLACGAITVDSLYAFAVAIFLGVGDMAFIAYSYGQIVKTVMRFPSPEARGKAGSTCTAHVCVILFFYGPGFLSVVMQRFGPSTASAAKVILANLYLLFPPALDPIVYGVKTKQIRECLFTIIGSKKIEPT
Method in brief: as §1

[17] = target: T17, UniProt Q8VGX5
T17 sequence (whole entry): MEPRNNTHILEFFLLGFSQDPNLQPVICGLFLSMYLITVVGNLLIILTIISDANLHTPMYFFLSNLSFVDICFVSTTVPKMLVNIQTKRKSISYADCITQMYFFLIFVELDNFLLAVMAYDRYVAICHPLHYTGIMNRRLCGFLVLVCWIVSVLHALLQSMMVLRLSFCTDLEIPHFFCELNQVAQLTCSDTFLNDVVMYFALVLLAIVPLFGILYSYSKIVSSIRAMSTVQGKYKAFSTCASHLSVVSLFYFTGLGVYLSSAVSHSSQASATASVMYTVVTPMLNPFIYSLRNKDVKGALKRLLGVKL
Method in brief: as §1

[18] = target: T18, UniProt Q8VGW5
T18 sequence (whole entry): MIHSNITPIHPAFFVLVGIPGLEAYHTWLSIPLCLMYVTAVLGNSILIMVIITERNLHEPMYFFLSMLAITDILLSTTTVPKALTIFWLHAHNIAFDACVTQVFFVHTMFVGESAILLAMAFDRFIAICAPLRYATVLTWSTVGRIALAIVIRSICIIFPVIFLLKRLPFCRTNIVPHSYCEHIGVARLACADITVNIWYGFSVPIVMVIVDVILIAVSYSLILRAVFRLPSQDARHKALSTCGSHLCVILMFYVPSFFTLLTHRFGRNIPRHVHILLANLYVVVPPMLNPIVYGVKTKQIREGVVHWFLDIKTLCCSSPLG
Method in brief: as §1

Measured: odorant receptor agonist call

CCCCC(C)=O
inactive: [1] | [2] | [3] | [4] | [5] | [7] | [8] | [9] | [10] | [11] | [12] | [13] | [14] | [15] | [16] | [17]
active: [6]

CCCCCCCCCC(=O)[O-].[H+]
inactive: [2] | [3] | [4] | [5] | [6] | [7] | [8] | [9] | [10] | [11] | [12] | [13] | [15] | [18] | [16] | [17]
active: [1] | [14]

CC(C)=CCCC(C)CC=O (configuration not stated)
inactive: [1]

CCCCCCOC(C)=O
inactive: [1] | [2] | [3] | [4] | [5] | [6] | [7] | [8] | [9] | [10] | [11] | [12] | [13] | [14] | [15] | [16] | [17]

CCCCCCCCCO
active: [1] | [10]
inactive: [2] | [3] | [4] | [5] | [6] | [7] | [8] | [9] | [11] | [12] | [13] | [14] | [15] | [18] | [16] | [17]

CCCC(=O)OC
inactive: [1]
